From PubChem BioAssay AID623869 (Vanderbilt High Throughput Screening Facility, 2012) come the findings set out here.

Screen size: about 2,100 compounds; about 75 (4%) were called active.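 The calls were made as follows: active = calcium fluorescence trace judged by eye to show a response, as agonist, enhancer of the glutamate response, or inhibitor; inactive = trace judged by eye to show no response.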 The entries come from a sample that favours actives as a whole.

Sequence of Metabotropic glutamate receptor 8 (Rattus norvegicus) (P70579 whole entry, looked up): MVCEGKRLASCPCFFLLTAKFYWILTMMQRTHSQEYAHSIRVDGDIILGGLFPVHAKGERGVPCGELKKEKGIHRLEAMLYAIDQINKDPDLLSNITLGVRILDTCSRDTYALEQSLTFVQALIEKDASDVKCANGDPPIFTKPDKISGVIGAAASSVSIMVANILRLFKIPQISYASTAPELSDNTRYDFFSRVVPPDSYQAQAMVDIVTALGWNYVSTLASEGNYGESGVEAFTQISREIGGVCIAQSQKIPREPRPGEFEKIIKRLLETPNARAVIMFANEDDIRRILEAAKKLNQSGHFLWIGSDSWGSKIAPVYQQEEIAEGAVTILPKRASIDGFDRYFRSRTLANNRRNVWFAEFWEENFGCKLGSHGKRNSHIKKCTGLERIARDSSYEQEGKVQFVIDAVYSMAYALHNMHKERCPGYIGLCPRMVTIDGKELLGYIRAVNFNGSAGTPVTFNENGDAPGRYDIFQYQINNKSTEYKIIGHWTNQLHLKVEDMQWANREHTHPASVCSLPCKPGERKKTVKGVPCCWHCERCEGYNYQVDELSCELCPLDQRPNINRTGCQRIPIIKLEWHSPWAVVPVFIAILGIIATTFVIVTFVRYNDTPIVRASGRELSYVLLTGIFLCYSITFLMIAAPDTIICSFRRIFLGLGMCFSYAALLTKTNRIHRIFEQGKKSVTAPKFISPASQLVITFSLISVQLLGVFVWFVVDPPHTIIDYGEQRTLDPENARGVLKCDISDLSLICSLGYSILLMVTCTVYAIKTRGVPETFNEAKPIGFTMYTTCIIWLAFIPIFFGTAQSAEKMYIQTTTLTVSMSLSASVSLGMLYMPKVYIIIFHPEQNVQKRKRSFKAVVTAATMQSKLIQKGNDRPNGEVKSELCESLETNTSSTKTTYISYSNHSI

This test concerns the target Metabotropic glutamate receptor 8 (Rattus norvegicus) (UniProt P70579). As to the kind of experiment: rat mGlu8 modulation via Gqi9 calcium signal, confirmation, counter-screen for GIRK activator project, cell-based, HEK293 rmGlu8, Gqi9 chimera, Fluo-4 calcium (AID 623869). Particulars: HEK293 rmGlu8/Gqi9 calcium flux, Fluo-4 fluorescence; glutamate at EC20 added after compound. Put shortly: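 system = HEK-293 cells stably expressing rat mGlu8, plus transient chimeric Gqi9 | measured by = Fluo-4 calcium fluorescence, 1 Hz | timing = compound pre-exposure 4 min, post-glutamate read 2 min | measure = F/F0 fluorescence traces judged visually for each well | medium = HEPES-buffered HBSS at pH 7.4 | doses = single compound addition from 20 µM solution, 0.2% DMSO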
In general terms: Counterscreens check selectivity or assay interference.
Take `COC(=O)c1ccc(CSc2nnc(Nc3ccccc3OC)s2)o1`: the outcome is “inactive; 0”. As for `CC(=O)Nc1ccc(C(=O)CSc2nc3ccc(C)cc3[nH]2)cc1`, the entry is “inactive; 0”; as for `O=c1c2ccccc2[nH]c(=S)n1CCCN1CCN(C2CCCCC2)CC1`, “inactive; 0”; as for `S=c1[nH]nc(-c2ccccn2)n1/N=C/c1ccc(Br)s1`, “inactive; 0”. As for `CCNC(=S)Nc1nc2c(cc1C(=O)OCC)CCCC2`, the outcome is “active; 2”.

Take `O=C(NC(=S)Nc1ccc(N2CCCCC2)cc1)c1ccco1`: the outcome is “inactive; 0”.

For `O=C(NC(=S)Nc1ccccc1)c1cc(-c2ccccc2)nc2ccccc12`, the outcome is “inactive; 0”. For the compound `S=C(Nc1ccc(Oc2ccccc2)cc1)NC1CCCC1`, the outcome is “active; 2”. Regarding `Cc1ccc(C(=O)N/N=C(/CC(=O)c2cccs2)C(F)(F)F)cc1`, the outcome is “active; -1”. As for `CCC(C)n1c(=S)[nH]c2c(sc3ccc([N+](=O)[O-])cc32)c1=O` (configuration not stated), the entry is “inactive; 4”; as for `CN(C)S(=O)(=O)c1cccc(NC(=S)Nc2ccc(Cl)cc2Cl)c1`, “inactive; 4”; as for `CSCSC1=C(C#N)C(c2ccccc2Cl)C(C(C)=O)=C(C)N1` (configuration not stated), “inactive; 0”. In the case of `Cc1oc(-c2ccccc2)nc1CS(=O)CC(=O)O` (configuration not stated) it was “inactive; 0”; in that of `O=C(O)c1ccccc1C(=O)Nc1ccc(-c2csc(-c3ccccc3)n2)cc1`, “active; 1”. In the case of `O=C(NC(=S)Nc1ccc(N2CCOCC2)c(Cl)c1)c1cncc(Br)c1` it was “inactive; 0”; in that of `COc1ccc2nc(N3C(=O)/C(=C/c4ccccc4)NC3=S)sc2c1`, “inactive; 0”. With `CC(c1ccc(Cl)cc1)n1c(-c2ccc3ccccc3n2)n[nH]c1=S` (configuration not stated), the outcome was “inactive; 0”. As for `Cc1ccc(NC(=S)c2nc3ccccc3[nH]2)c(C)c1`, the entry is “inactive; 0”. As for `COc1ccc(C2=Nn3c(nnc3C3CCCCC3)SC2)cc1OC`, the entry is “active; 2”. As for `CCOC(=O)c1sc(NC(=S)NC(=O)c2ccco2)nc1C`, the entry is “inactive; 0”. With `Cc1cc(NC(=O)Nc2ccccc2)n(-c2ccccc2)n1`, the outcome is “inactive; 0”. In the case of `CCn1nc(C(=O)OCC(=O)N2CCc3ccccc32)c2ccccc2c1=O` it was “inactive; 0”; in that of `CN(C)CCCNC(=O)c1ccc(-c2nc(-c3ccc(Cl)cc3)cs2)cc1`, “inactive; 0”; in that of `O=C(NC(=S)NCCc1ccccc1)c1ccccc1`, “inactive; 0”. With `O=C(NC(NC(=S)Nc1ccc(Cl)cc1Cl)C(Cl)(Cl)Cl)c1cccc([N+](=O)[O-])c1` (configuration not stated), the outcome is “inactive; 4”.

Regarding `Cn1c(=O)c2c(nc3sccn32)n(C)c1=O`, the outcome was “inactive; 0”. As for `Cc1cccc(C(=O)NC(=S)NNC(=O)c2cccs2)c1`, the entry is “active; 1”; as for `COc1ccccc1/C=C/C(=O)NC(=S)N(C)C1CCCCC1`, “inactive; 0”. As for `COc1cc(-c2nnc(CSc3nc4ccccc4s3)o2)cc(OC)c1OC`, the entry is “inactive; 0”. Regarding `COc1ccccc1C(=O)NNC(=S)NC(=O)c1sc2ccccc2c1Cl`, the outcome was “active; 1”.

As for `O=C(NC(=S)NCCc1ccccc1)c1ccco1`, the outcome is “inactive; 0”.

On to `O=C(Nc1ccc2[nH]c(=S)sc2c1)c1ccccc1`, for which the outcome is “inactive; 0”. Take `CCN(c1ccccc1)S(=O)(=O)c1ccc(NC(=S)NC(=O)c2ccc(Br)o2)cc1`: the outcome is “inactive; 0”.

In the case of `CCOC(=O)C1=C(C)Nc2nnnn2C1c1ccccc1Cl` (configuration not stated), the outcome is “inactive; 0”. Turning to `Cc1cc(C)n(-c2nnc(C)n2/N=C/c2ccccc2OCc2ccccc2Cl)n1`, the outcome is “inactive; 0”. As for `Cn1c(N2CCCC2)nc2c1c(=O)n(Cc1ccc(Cl)cc1)c(=O)n2C`, the entry is “active; 2”; as for `Cc1cc(C(=O)CSc2n[nH]c(N)n2)c(C)n1-c1cc(F)ccc1F`, “inactive; 0”.

Take `O=C(NNc1nc2ccccc2nc1C(F)(F)F)c1ccccc1`: the outcome is “inactive; 0”. In the case of `COc1ccc(NC(=S)Nc2ccc(OCc3ccccc3)cc2)cc1OC`, the outcome is “inactive; 0”.

As to `CC(Oc1ccc(Cl)cc1)C(=O)NNC(=S)NC(=O)c1ccco1` (configuration not stated), the outcome was “active; 1”. As for `O=C(N/N=C(\c1ccccc1)c1cccnc1)C(O)(c1ccccc1)c1ccccc1`, the outcome was “inactive; 0”. As for `CCCc1cc(-c2n[nH]c(=S)n2Cc2ccccc2)cs1`, the entry is “active; -1”; as for `COC(=O)c1sccc1NC(=O)CSc1ccccc1NS(=O)(=O)c1cc(Cl)ccc1Cl`, “inactive; 0”; as for `CCCc1ccc(OCC(=O)NNC(=S)NC(=O)c2ccco2)cc1`, “inactive; 3”. As for `CCOC(=O)c1c(NC(=O)CSc2nnc(-c3ccncc3)n2Cc2ccco2)sc(C(C)=O)c1C`, the entry is “inactive; 0”. In the case of `C/C(=N\NC(=O)c1cccc(F)c1)c1ccc(Br)s1` it was “active; 1”; in that of `C=CCCCCCCCCc1nc(=S)[nH][nH]1`, “inactive; 0”. As to `CC(C)c1nc(N2CCOCC2)c(C#N)c2c1CCCC2`, the outcome is “inactive; 0”.

As for `Cc1ccccc1C(=O)Nc1nc(=S)ss1`, the outcome was “active; 1”. Consider `C=CCn1c(=S)[nH]c2ccccc2c1=O`, for which the outcome was “inactive; 0”. As for `COc1ccc(-c2nnc(NC(=O)c3ccc(F)cc3)o2)cc1`, the entry is “inactive; 0”; as for `C=CCN(CC=C)C(=S)NC(=O)c1ccc(OC)c(Br)c1`, “inactive; 0”. In the case of `Brc1ccccc1C1=Nn2c(nnc2-c2ccccc2)SC1` it was “inactive; 0”; in that of `O=C(N/C(=N\O)c1ccccc1)Nc1ccc(Cl)cc1`, “active; 2”. As for `CCCCNC(=S)NC(=O)c1ccc([N+](=O)[O-])cc1`, the entry is “inactive; 0”.

For the compound `CCCCNC(=S)NC(=O)c1ccc(Cl)cc1Cl`, the outcome was “inactive; 0”. As for `Cc1cccc(C)c1NC(=S)NC(=O)CCc1ccccc1`, the entry is “inactive; 0”; as for `CCn1c(=O)c(C(=O)NCCCO)c(O)c2ccccc21`, “active; 2”; as for `O=C(N/N=C\c1cc(Br)c(Br)o1)c1cncc(Br)c1`, “inactive; 0”. Consider `CCCN1C(=O)/C(=C/c2ccc(C)s2)NC1=S`, for which the outcome is “inactive; 0”.

On to `CCCCOC(=S)NC(=O)c1sc2ccccc2c1Cl`, for which the outcome was “inactive; 0”. In the case of `CCOC(=O)c1c(NC(=S)NC)sc2c1CC(C)(C)SC2`, the outcome is “inactive; 0”. In the case of `CC(Oc1ccc(Cl)cc1Cl)C(=O)NC(=S)N1CCc2ccccc21` (configuration not stated) it was “inactive; 0”. Turning to `COc1cccc(-n2c(SCC(=O)NCCC3=CCCCC3)nc3n[nH]c(C)c3c2=N)c1`, the outcome was “inactive; 0”. In the case of `CCCc1cc(-c2n[nH]c(=S)n2CC(C)C)cs1`, the outcome is “inactive; 0”. In the case of `CCc1nc(N2CCOCC2)c(C#N)c2c1CCCC2` it was “active; 2”. `C=CCn1c(=S)[nH]c2sc3c(c2c1=O)CCC3`: the outcome is “inactive; 0”. In the case of `Fc1ccc2nc(-c3ccccc3)nc(SCc3nnc(-c4ccccc4)o3)c2c1` it was “inactive; 0”; in that of `Cc1ccc2c(Cl)cc(Cl)c(OCC(=O)NCc3ccco3)c2n1`, “inactive; 0”; in that of `Cc1cc(NC(=O)CSc2nc3ccccc3c(=O)n2Cc2ccccc2)no1`, “inactive; 0”. In the case of `C=CCn1c(O)c(N=NC(=O)OC(C)(C)C)c2ccccc21` it was “inactive; 0”; in that of `Cc1sc2nc(C(C)C)nc(SCC(=O)NCc3ccco3)c2c1C`, “inactive; 0”; in that of `Cc1cccc(C(=O)NNC(=O)C(=O)NC(C)(C)C)c1`, “inactive; 0”. In the case of `CCCCN(CCCC)C(=S)NC(=O)c1ccccc1Cl` it was “inactive; 0”; in that of `CCOC(=O)c1ccccc1NC(=O)CSc1nnc(Cc2cccn2C)n1-c1ccc(C)cc1`, “inactive; 0”; in that of `CN(C(=O)CSC1=Nc2ccccc2C2=NC(c3ccccc3)C(=O)N12)C1CCCCC1` (configuration not stated), “inactive; 0”. Consider `CCCc1cc(-c2n[nH]c(=S)n2C(C)c2ccccc2)cs1` (configuration not stated), for which the outcome was “inactive; 0”.

Regarding `COc1ccccc1C(=O)N1c2ccccc2Sc2ccccc21`, the outcome was “inactive; 0”. In the case of `CC(C)CNC(=S)NC(=O)c1ccc(Cl)cc1Cl` it was “inactive; 0”; in that of `O=C(CC(O)(C(F)(F)F)C(F)(F)F)Nc1ccc(Cl)c(Cl)c1`, “active; 1”; in that of `Cc1ccc(NC(=O)CSC(N)=O)cc1Cl`, “inactive; 0”. In the case of `O=[N+]([O-])c1ccc(/C=N/NC(=S)Nc2ccccc2F)o1` it was “inactive; 0”; in that of `Cc1cccc(NC(=S)N/C(=N/S(=O)(=O)c2ccccc2)c2ccccc2)c1`, “inactive; 0”. In the case of `O=C(NC(Nc1nc2ccc([N+](=O)[O-])cc2s1)(C(F)(F)F)C(F)(F)F)c1ccccc1Cl` it was “active; -1”; in that of `O=C(NN=c1c(=O)c2ccccc2c1=O)c1ccccc1`, “inactive; 0”.

For `CCNC(=S)Nc1scc(-c2ccccc2)c1C(=O)OCC`, the outcome is “inactive; 0”. In the case of `CC(C)C(=O)Nc1ccccc1N1CCN(C(=O)c2ccccc2)CC1` it was “inactive; 0”. In the case of `CCOc1ccc(-c2nc(-c3ccc(OC)c(OC)c3)no2)cc1OCC` it was “inactive; 0”; in that of `O=C(NC(=S)Nc1ccc(Oc2ccc(Cl)cc2)cc1)c1ccccc1`, “inactive; 0”. In the case of `CCOC(=O)c1sc2ncnc(NCc3ccco3)c2c1C` it was “active; 2”; in that of `COc1ccc2nc(/N=C/c3c(C)[nH]n(-c4ccc(C)cc4C)c3=O)sc2c1`, “inactive; 2”; in that of `CC12CC3CC(C)(C1)CC(C(=O)NC(=S)N1CCCCC1)(C3)C2`, “inactive; 0”. As to `Cc1ccc(N2C(=S)N=C(Nc3ccccc3C)C23CCOC(C)(C)C3)cc1` (configuration not stated), the outcome was “inactive; 0”. In the case of `Cc1ccc2nc(-c3ccc(O)cc3)c(Nc3ccc4c(c3)OCCO4)n2c1` it was “inactive; -1”. With `COC(=O)C1=NN(C(=O)c2ccc(C)cc2)C(O)(c2ccc(Cl)cc2)C1` (configuration not stated), the outcome was “inactive; 4”. In the case of `Cc1ccc(C(=O)NC(=S)Nc2ccccc2C(F)(F)F)cc1` it was “inactive; 0”; in that of `O=S(=O)(Nc1nc(-c2sccc2Cl)cs1)c1cc(Cl)ccc1Cl`, “active; -1”; in that of `COC(=O)C1=NN(C(=O)c2ccc(Cl)cc2)C(O)(c2ccccc2)C1` (configuration not stated), “inactive; 4”.

Turning to `CC(=O)Nc1ccc(SCC(=O)c2cc(C)n(-c3ccccc3F)c2C)cc1`, the outcome was “active; 2”. In the case of `COC(=O)c1ccccc1NC(=S)NC(=O)c1ccc(C)cc1` it was “inactive; 0”; in that of `Fc1ccc(/C=N/n2c(-c3cccs3)n[nH]c2=S)cc1`, “inactive; 0”; in that of `CCOc1ccc2nc(/N=C/c3c(C)[nH]n(-c4ccc(C)cc4)c3=O)sc2c1`, “inactive; 0”.

Regarding `O=C(c1ccco1)N1CCN(C(=O)c2cnn3c2NC(c2cccs2)CC3C(F)(F)F)CC1` (configuration not stated), the outcome was “inactive; 0”. As for `COc1ccc(-c2cc(C(F)(F)F)c3c(n2)sc2c(O)cc(=O)[nH]c23)c(OC)c1`, the entry is “active; 2”; as for `COc1ccc(NC(=O)C(=O)NNC(=O)c2cccs2)c(OC)c1`, “inactive; 0”; as for `Cc1cc(NC(=O)c2c(F)cccc2Cl)n(-c2nc3ccccc3[nH]2)n1`, “inactive; 0”. As for `C=C(C)CNC(=S)Nc1nc2c(cc1C(=O)OCC)CCCC2`, the entry is “inactive; 0”; as for `S=C(Nc1ccc(Cl)cc1)c1nc2ccccc2[nH]1`, “inactive; 0”; as for `CCOC(=O)c1c(NS(=O)(=O)c2ccc(Br)cc2)sc2c1CCC2`, “inactive; 0”. In the case of `CC(C)(C)NC(=O)C(c1ccncc1)N(C(=O)c1csnn1)c1ccccc1` (configuration not stated) it was “active; -1”. Consider `CC(C)NC(=S)NC(=O)c1ccc(Cl)cc1Cl`, for which the outcome was “inactive; 0”. In the case of `CCCc1ccc(C(=O)N2CCN(c3ccccc3OCC)CC2)cc1` it was “inactive; 0”.
